Measured values taken from ChEMBL document CHEMBL1122883, “An interdisciplinary approach to the design of new structures active at the beta-adrenergic receptor. Aliphatic oxime ether derivatives” (J Med Chem, 1985).

Assays:
[1] = target: Beta-2 adrenergic receptor (Cavia porcellus) (UniProt Q8K4Z4); experiment: Antagonistic activity against beta-2 adrenergic receptor of isolated guinea pig tracheal strips; type: functional, tissue-based; settings: Trachea
Method in brief: (§1)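 Tracheal strips from male adult guinea pigs (300–350 g) in Krebs–Henseleit with ascorbic acid (0.1 mg/mL) and phentolamine (0.1 μg/mL), 37 °C, 95% O2–5% CO2. Strips were under 0.5 g tension, stabilized 30 min, and given steady tone with carbachol 5 × 10^-7 M. Isotonic recording. Agonist dose–response curves to noradrenaline and isoprenaline were run before and after 20 min antagonist contact.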

[2] = target: Beta-2 adrenergic receptor (Cavia porcellus) (UniProt Q8K4Z4); experiment: Specific antagonistic activity difference against beta-2 adrenergic receptor of isolated guinea pig tracheal strips; type: functional
[3] = target: Beta-2 adrenergic receptor (Cavia porcellus, UniProt Q8K4Z4); experiment: Antagonistic activity against beta-2 adrenergic receptor on isolated guinea pig tracheal strips; type: functional, tissue-based, Trachea; settings: read-out: pA2 (converted); method in brief: as §1
[4] = target: Beta-1 adrenergic receptor (Cavia porcellus) (UniProt B0FL73); experiment: Stimulating activity against beta-1
Method in brief: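 Agonist given until maximal response was reached, building dose–response curves. Affinity expressed as pD2, calculated by the Ariëns–Van Rossum method.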

[5] = target: Beta-1 adrenergic receptor (Cavia porcellus, UniProt B0FL73); experiment: (§2) Antagonistic activity against beta-1 adrenergic receptor of isolated guinea pig atria; type: functional; settings: read-out: pA2 (converted)
Method in brief: (§3)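 Antagonism was assessed from dose–response curves to noradrenaline and isoprenaline obtained before and after a 20 min contact period with the test antagonist. Each agonist was allowed to act until maximal response.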

[6] = target: Beta-1 adrenergic receptor (Cavia porcellus) (UniProt B0FL73); experiment: Specific antagonistic activity difference against beta-1 adrenergic receptor of isolated guinea pig atria; type: functional
[7] = target: Beta-1 adrenergic receptor (Cavia porcellus) (UniProt B0FL73); experiment: as §2; type: functional; method in brief: as §3
[8] = target: Beta-1 adrenergic receptor (Cavia porcellus) (UniProt B0FL73)
[9] = target: Beta-1 adrenergic receptor (Cavia porcellus) (UniProt B0FL73); experiment: […] activity against beta-1 adrenergic receptor on isolated guinea pig atria; type: functional; method in brief: as §3

Sequence of Beta-1 adrenergic receptor (B0FL73 whole entry): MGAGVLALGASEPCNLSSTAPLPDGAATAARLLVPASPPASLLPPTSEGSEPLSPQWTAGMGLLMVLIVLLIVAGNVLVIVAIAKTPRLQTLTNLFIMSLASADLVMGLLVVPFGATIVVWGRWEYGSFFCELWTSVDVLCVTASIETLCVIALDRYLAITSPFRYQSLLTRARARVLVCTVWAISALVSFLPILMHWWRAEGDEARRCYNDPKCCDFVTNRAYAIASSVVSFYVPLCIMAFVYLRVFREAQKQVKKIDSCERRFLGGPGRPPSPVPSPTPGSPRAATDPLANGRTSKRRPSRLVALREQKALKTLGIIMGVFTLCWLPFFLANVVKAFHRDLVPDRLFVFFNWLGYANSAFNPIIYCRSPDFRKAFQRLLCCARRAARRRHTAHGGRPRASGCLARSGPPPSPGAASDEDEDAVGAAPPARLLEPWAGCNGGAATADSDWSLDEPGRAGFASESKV
Sequence of Beta-1 adrenergic receptor (Cavia porcellus) (B0FL73 1-467): as the sequence (B0FL73 whole entry) above
Sequence of Beta-2 adrenergic receptor (Cavia porcellus) (Q8K4Z4 whole entry, looked up): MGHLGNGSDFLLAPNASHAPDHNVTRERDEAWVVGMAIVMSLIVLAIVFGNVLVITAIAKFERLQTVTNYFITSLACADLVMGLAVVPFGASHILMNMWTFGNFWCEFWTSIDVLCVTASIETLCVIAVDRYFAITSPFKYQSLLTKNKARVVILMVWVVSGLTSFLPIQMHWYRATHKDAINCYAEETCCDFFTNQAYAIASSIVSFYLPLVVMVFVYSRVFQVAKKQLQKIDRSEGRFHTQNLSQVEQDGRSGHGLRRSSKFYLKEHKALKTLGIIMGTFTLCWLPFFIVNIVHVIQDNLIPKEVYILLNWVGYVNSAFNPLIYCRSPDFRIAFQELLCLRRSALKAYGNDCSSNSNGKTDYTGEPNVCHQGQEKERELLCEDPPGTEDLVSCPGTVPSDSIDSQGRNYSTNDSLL
Sequence of Beta-2 adrenergic receptor (Q8K4Z4 whole entry): as the sequence (Q8K4Z4 whole entry, looked up) above

pA10 [1]	pA2 - pA10 [2]	Kb [3]	pD2 [4]	Kb [5]	pA2 - pA10 [6]	pA10 [7]	pD2 [8]	pD2 [9]	SMILES
6.82	0.82	22.9 nM	6.12	14500 nM	0.9	3.94			CC(C)C(=NOCC(O)CNC(C)(C)C)C(C)C (centres undefined)
6.09	0.71	155 nM		24500 nM	0.8	3.81			CC(C)NCC(O)CON=C1CCCC1 (centres undefined)
7.93	0.69	2.4 nM		4680 nM	0.85	4.48			CCCC(CCC)=NOCC(O)CNC(C)(C)C (centres undefined)
7.62	0.9	3.02 nM		17000 nM	0.89	3.88	6.08		CC(C)NCC(O)CON=C(C(C)C)C(C)C (centres undefined)
								8.44	OCc1ccc(O)c(O)c1
7.14	0.84	10.5 nM		1260 nM	0.71	5.19			CCC(CC)=NOCC(O)CNC(C)(C)C (centres undefined)
7.57	0.81	4.17 nM		955 nM	0.78	5.24			CCC(CC)=NOCC(O)CNC(C)C (centres undefined)
5.88	0.88	174 nM		53700 nM	0.69	3.58			CC(C)(C)NCC(O)CON=C1CCCC1 (centres undefined)
7.49	0.714	6.31 nM		20900 nM	0.55	4.13			CCCC(CCC)=NOCC(O)CNC(C)C (centres undefined)
6.64	0.5	72.4 nM		20000 nM	0.82	3.88			CC(C)NCC(O)CON=C1CCCCC1 (centres undefined)
6.81	0.6	38.9 nM		8320 nM	0.78	4.3			CC(C)(C)NCC(O)CON=C1CCCCC1 (centres undefined)

SMILES	pA10 [1]	pA2 - pA10 [2]	Kb [3]	pD2 [4]	Kb [5]	pA2 - pA10 [6]	pA10 [7]	pD2 [8]	pD2 [9]
COc1ccc(OC)c(C(O)C(C)NC(C)(C)C)c1 (centres undefined) [BUTOXAMINE]	5.96	0.93	129 nM		44700 nM	0.37	3.98		
